The text below walks through data of ChEMBL document CHEMBL1134606, “Synthesis and structure-activity relationships of a new model of arylpiperazines. 5. Study of the physicochemical influence of the pharmacophore on 5-HT(1a)/alpha(1)-adrenergic receptor affinity: synthesis of a new derivative with mixed 5-HT(1a)/d(2) antagonist properties” (J Med Chem, 2001).

Assay [1] has as its target T1, Adrenergic receptor alpha-1 (Rattus norvegicus, UniProt P15823+P23944+P43140).
T1 sequence (P15823 whole entry): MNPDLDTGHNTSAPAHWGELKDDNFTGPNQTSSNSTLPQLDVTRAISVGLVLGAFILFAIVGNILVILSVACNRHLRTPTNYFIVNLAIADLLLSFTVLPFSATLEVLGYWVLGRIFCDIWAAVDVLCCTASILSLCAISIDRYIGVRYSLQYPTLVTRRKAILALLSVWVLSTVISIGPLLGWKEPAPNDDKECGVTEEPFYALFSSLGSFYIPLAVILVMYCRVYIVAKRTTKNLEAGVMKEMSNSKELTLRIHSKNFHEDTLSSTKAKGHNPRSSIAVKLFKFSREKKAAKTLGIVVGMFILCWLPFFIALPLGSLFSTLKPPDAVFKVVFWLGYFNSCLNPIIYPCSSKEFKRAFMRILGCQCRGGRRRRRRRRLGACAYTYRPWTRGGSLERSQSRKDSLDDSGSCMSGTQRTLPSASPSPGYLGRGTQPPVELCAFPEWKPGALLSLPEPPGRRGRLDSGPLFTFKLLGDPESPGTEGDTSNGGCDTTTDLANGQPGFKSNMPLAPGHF
T1 sequence (P23944 whole entry): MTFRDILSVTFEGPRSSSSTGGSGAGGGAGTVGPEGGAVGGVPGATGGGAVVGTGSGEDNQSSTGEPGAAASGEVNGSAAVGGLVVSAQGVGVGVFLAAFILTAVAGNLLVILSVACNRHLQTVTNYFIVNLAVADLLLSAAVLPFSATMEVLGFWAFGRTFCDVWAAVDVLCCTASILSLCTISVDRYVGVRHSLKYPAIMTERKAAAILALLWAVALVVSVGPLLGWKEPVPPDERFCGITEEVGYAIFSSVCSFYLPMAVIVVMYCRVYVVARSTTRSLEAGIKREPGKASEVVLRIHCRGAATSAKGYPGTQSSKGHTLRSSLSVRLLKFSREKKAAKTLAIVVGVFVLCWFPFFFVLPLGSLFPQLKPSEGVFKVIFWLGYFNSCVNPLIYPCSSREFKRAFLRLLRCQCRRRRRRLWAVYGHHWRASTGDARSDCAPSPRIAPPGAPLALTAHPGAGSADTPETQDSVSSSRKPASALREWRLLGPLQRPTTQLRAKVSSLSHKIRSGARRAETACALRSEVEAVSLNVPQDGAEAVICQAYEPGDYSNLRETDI
T1 sequence (P43140 whole entry): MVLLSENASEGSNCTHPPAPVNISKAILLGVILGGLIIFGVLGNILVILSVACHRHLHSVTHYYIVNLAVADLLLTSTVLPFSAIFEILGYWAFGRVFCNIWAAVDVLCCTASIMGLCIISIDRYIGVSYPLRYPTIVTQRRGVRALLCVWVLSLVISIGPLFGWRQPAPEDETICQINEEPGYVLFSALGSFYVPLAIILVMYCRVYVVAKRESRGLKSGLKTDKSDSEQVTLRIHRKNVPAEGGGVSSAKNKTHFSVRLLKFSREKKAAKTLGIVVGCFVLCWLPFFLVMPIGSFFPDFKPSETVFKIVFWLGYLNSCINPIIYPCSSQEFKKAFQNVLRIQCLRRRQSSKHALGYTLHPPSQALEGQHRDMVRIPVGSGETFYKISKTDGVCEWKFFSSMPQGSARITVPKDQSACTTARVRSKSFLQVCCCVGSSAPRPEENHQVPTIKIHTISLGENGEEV
The experiment in a line: In vitro binding affinity towards alpha-1 adrenergic receptor using radioligand [3H]prazosin. It is filed as protein assay. The essentials:
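Cerebral cortex from male Sprague-Dawley rats, membranes (about 250 µg protein) in 50 mM Tris-HCl/10 mM MgCl2 pH 7.4, incubated 30 min at 25 °C with 0.2 nM [3H]prazosin and varied competitor concentrations; 10 µM phentolamine for nonspecific. Triplicates, filtration and scintillation counting; Ki from fitted IC50 by Cheng-Prusoff.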

The target of assay [2] is D(2) dopamine receptor (Rattus norvegicus) (UniProt P61169). The assay is described as follows: In vitro binding affinity towards D2 receptor was determined.
Assay [3] has as its target T2, 5-hydroxytryptamine receptor 1A (Rattus norvegicus, UniProt P19327).
T2 sequence (P19327 whole entry): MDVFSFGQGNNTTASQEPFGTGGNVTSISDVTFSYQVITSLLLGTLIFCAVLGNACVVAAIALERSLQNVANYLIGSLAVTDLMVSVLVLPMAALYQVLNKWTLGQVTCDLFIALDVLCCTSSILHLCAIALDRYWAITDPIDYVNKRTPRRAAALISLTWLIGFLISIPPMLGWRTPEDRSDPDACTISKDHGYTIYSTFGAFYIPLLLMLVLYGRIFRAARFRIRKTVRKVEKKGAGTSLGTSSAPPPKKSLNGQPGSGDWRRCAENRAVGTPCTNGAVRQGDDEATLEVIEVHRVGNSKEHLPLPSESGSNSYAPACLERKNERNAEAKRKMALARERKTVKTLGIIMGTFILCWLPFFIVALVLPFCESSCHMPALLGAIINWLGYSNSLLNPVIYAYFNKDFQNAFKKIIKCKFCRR
The assay is described as follows: In vitro binding affinity towards 5-hydroxytryptamine 1A receptor was determined using radioligand [3H]-8-OH-DPAT. The essentials:
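Rat (male Sprague-Dawley) cerebral cortex membranes, about 1 mg protein, incubated 15 min at 37 °C with 0.6 nM [3H]8-OH-DPAT plus competitor in 50 mM Tris-HCl with 10 nM clonidine and 30 nM prazosin, pH 7.4. Nonspecific binding with 10 µM 5-HT. Triplicates; GF/B filtration, scintillation counting; IC50 curve fit, Ki by Cheng-Prusoff; 2-4 experiments.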

Assay [4] has as its target 5-hydroxytryptamine receptor 4 (Rattus norvegicus). The experiment in a line: In vitro binding affinity towards 5-HT4 receptor was determined.
Assay [5] concerns the target 5-hydroxytryptamine receptor 2A (Rattus norvegicus) (UniProt P14842). The assay is described as follows: In vitro binding affinity towards 5-hydroxytryptamine 2A receptor was determined.
The target in assay [6] is 5-hydroxytryptamine receptor 3A (Rattus norvegicus) (UniProt P35563). The experiment in a line: In vitro binding affinity towards 5-hydroxytryptamine 3 receptor was determined.

A value given as a limit tells only on which side of the number the result lay.

Sequence of 5-hydroxytryptamine receptor 3A (Rattus norvegicus) (P35563 whole entry, looked up): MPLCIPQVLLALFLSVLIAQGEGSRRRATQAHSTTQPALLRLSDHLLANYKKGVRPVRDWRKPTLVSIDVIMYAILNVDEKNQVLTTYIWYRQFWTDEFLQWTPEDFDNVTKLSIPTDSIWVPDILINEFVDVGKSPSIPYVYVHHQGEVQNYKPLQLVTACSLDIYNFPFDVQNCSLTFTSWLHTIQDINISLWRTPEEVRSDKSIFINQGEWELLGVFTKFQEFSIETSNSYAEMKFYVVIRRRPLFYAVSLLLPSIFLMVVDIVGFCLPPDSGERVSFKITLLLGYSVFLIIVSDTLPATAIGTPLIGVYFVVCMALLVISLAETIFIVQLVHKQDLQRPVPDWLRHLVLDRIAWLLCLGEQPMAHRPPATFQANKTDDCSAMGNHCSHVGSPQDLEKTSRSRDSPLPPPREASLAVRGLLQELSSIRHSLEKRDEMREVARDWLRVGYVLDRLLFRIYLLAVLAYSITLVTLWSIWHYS
Sequence of 5-hydroxytryptamine receptor 2A (Rattus norvegicus) (P14842 whole entry, looked up): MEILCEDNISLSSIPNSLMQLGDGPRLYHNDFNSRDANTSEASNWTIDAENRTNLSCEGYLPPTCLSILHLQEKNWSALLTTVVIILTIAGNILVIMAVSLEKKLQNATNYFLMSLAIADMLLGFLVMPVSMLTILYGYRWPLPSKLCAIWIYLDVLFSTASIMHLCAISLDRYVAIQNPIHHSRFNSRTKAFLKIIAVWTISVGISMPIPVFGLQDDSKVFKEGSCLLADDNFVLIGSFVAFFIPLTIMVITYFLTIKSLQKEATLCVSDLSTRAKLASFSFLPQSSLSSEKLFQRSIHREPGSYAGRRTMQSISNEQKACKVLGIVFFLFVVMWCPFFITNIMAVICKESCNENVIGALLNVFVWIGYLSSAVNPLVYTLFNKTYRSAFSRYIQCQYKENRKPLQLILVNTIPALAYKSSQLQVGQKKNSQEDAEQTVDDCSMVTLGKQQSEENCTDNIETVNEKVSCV
Sequence of D(2) dopamine receptor (Rattus norvegicus) (P61169 whole entry, looked up): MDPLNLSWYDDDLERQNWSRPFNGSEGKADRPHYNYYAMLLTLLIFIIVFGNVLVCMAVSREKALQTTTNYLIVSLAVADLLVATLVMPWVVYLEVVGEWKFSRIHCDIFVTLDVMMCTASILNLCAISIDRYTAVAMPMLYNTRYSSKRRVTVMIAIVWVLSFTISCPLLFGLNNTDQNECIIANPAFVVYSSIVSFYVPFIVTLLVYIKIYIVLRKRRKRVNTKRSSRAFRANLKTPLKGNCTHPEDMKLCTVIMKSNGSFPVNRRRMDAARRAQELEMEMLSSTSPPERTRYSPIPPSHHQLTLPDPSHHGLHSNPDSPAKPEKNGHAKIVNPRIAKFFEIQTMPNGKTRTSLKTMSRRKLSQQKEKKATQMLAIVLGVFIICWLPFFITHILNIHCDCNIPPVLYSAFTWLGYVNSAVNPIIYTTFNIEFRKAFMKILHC

In the case of `CC(C)C(=O)Nc1cccc(N2CCN(CCCCN3C(=O)C4CCCN4C3=O)CC2)c1.Cl` (stereo not drawn), the Ki in assay [1] is recorded as greater than 10000 nM.

In the case of `CCS(=O)(=O)Nc1cccc(N2CCN(CCCCN3C(=O)C4CCCN4C3=O)CC2)c1.Cl` (stereo not drawn), the inhibition constant (Ki) in assay [2] is 22 nM; in assay [3], 27 nM; in assay [4] it was greater than 1000 nM; in assay [5], greater than 1000 nM; in assay [6] it was greater than 1000 nM; in assay [1], greater than 10000 nM.

`CC(C)C(=O)Nc1cccc(N2CCN(CCCN3C(=O)C4CCCCN4C3=O)CC2)c1.Cl` (stereo not drawn): the figures for the Ki in assay [3] and in assay [1] were greater than 1000 nM and greater than 10000 nM, respectively.

In the case of `Cl.N#Cc1ccccc1N1CCN(CCCN2C(=O)C3CCCCN3C2=O)CC1` (stereo not drawn), the inhibition constant (Ki) in assay [3] was determined as 33 nM; in assay [1], 13 nM.

With `CCCCOc1ccccc1N1CCN(CCCN2C(=O)C3CCCN3C2=O)CC1.Cl` (stereo not drawn), the Ki in assay [3] is 11 nM; in assay [1], 30 nM.

As for `Cl.Nc1cccc(N2CCN(CCCCN3C(=O)C4CCCCN4C3=O)CC2)c1` (stereo not drawn), the values for the Ki in assay [3] and in assay [1] were 80 nM and 215 nM, respectively.

Consider `COc1ccccc1N1CCN(CCCCN2CC(=O)N3CCCC3C2=O)CC1.Cl` (stereo not drawn), for which the Ki was determined as 8.6 nM in assay [3] and 28 nM in assay [1].

Regarding `CCCNC(=O)c1ccccc1N1CCN(CCCCN2C(=O)C3CCCCN3C2=O)CC1.Cl` (stereo not drawn), the Ki was 341 nM in assay [3] and greater than 1000 nM in assay [1].

In the case of `CCCCOc1ccccc1N1CCN(CCCCN2C(=O)C3CCCCN3C2=O)CC1.Cl` (stereo not drawn), the Ki in assay [3] was 1.2 nM; in assay [1] it was 0.4 nM.

On to `Cl.N#Cc1ccccc1N1CCN(CCCCN2C(=O)C3CCCN3C2=O)CC1` (stereo not drawn), for which the Ki in assay [3] was 3.7 nM; in assay [1] it was 8 nM.

For `CCCOC(=O)c1ccccc1N1CCN(CCCCN2CC(=O)N3CCCCC3C2=O)CC1.Cl` (stereo not drawn), the Ki in assay [3] worked out at 24 nM; in assay [1], 561 nM.

Turning to `Cc1ccccc1N1CCN(CCCCN2C(=O)C3CCCN3C2=O)CC1.Cl` (stereo not drawn), the Ki was 16 nM in assay [3] and 10 nM in assay [1].

Regarding `Cl.N#Cc1ccccc1N1CCN(CCCN2CC(=O)N3CCCC3C2=O)CC1` (stereo not drawn), the Ki in assay [3] worked out at 31 nM; in assay [1] it was 28 nM.

Turning to `CCCOC(=O)c1ccccc1N1CCN(CCCCN2C(=O)C3CCCN3C2=O)CC1.Cl` (stereo not drawn), the Ki was 3.9 nM in assay [3] and 51 nM in assay [1].

With `Cc1ccccc1N1CCN(CCCCN2CC(=O)N3CCCCC3C2=O)CC1.Cl` (stereo not drawn), the Ki in assay [3] turned out to be 27 nM; in assay [1], 29 nM.

Consider `Cl.O=C1C2CCCN2C(=O)CN1CCCCN1CCN(c2cccc(C(F)(F)F)c2)CC1` (stereo not drawn), for which the Ki in assay [3] came out at 3.6 nM; in assay [1], 95 nM.

As for `CCCNC(=O)c1ccccc1N1CCN(CCCCN2CC(=O)N3CCCC3C2=O)CC1.Cl` (stereo not drawn), the Ki in assay [3] and in assay [1] was greater than 1000 nM in each case.

`CCCCOc1ccccc1N1CCN(CCCN2CC(=O)N3CCCCC3C2=O)CC1.Cl` (stereo not drawn): the Ki is 110 nM in assay [3] and 79 nM in assay [1].

Consider `Cl.O=C1C2CCCN2C(=O)N1CCCN1CCN(c2cccc(Br)c2)CC1` (stereo not drawn), for which the Ki in assay [3] turned out to be 33 nM; in assay [1] it was 29 nM.

Regarding `Cc1ccccc1N1CCN(CCCN2C(=O)C3CCCCN3C2=O)CC1.Cl` (stereo not drawn), the inhibition constant (Ki) worked out at 134 nM in assay [3] and 5.3 nM in assay [1].

Regarding `COc1ccccc1N1CCN(CCCN2CC(=O)N3CCCCC3C2=O)CC1.Cl` (stereo not drawn), the Ki in assay [3] was determined as 126 nM; in assay [1], 16 nM.

With `CC(C)C(=O)Nc1cccc(N2CCN(CCCN3CC(=O)N4CCCC4C3=O)CC2)c1.Cl` (stereo not drawn), the results for the Ki in assay [3] and in assay [1] were 326 nM and greater than 1000 nM, respectively.

`CCCOC(=O)c1ccccc1N1CCN(CCCN2C(=O)C3CCCCN3C2=O)CC1.Cl` (stereo not drawn): the inhibition constant Ki in assay [3] worked out at 60 nM; in assay [1] it was 41 nM.

For `Cl.Nc1cccc(N2CCN(CCCN3C(=O)C4CCCN4C3=O)CC2)c1` (stereo not drawn), the Ki in assay [3] and in assay [1] was greater than 1000 nM in each case.

Take `Cl.O=C1C2CCCCN2C(=O)N1CCCCN1CCN(c2cccc(Br)c2)CC1` (stereo not drawn): the Ki in assay [3] was 4 nM; in assay [1], 5.3 nM.

For `CCCNC(=O)c1ccccc1N1CCN(CCCN2C(=O)C3CCCN3C2=O)CC1.Cl` (stereo not drawn), the Ki in assay [3] and in assay [1] was greater than 1000 nM throughout.

`CC(C)C(=O)Nc1cccc(N2CCN(CCCCN3CC(=O)N4CCCCC4C3=O)CC2)c1.Cl` (stereo not drawn): the Ki in assay [3] was 169 nM; in assay [1], greater than 10000 nM.

For `Cl.N#Cc1ccccc1N1CCN(CCCCN2CC(=O)N3CCCCC3C2=O)CC1` (stereo not drawn), the Ki in assay [3] came out at 14 nM; in assay [1] it was 27 nM.

`CCCCOc1ccccc1N1CCN(CCCCN2CC(=O)N3CCCC3C2=O)CC1.Cl` (stereo not drawn): the results for the inhibitory constant (Ki) in assay [3] and in assay [1] were 6.5 nM and 18 nM, respectively.

Consider `Cl.O=C1C2CCCCN2C(=O)CN1CCCN1CCN(c2cccc(C(F)(F)F)c2)CC1` (stereo not drawn), for which the Ki worked out at 214 nM in assay [3] and 252 nM in assay [1].

As for `CCCNC(=O)c1ccccc1N1CCN(CCCN2CC(=O)N3CCCCC3C2=O)CC1.Cl` (stereo not drawn), the inhibition constant (Ki) in assay [3] was greater than 10000 nM; in assay [1], greater than 1000 nM.

`CCCOC(=O)c1ccccc1N1CCN(CCCN2CC(=O)N3CCCC3C2=O)CC1.Cl` (stereo not drawn) registered a Ki in assay [1] of 26 nM.

As to `Cc1ccccc1N1CCN(CCCN2CC(=O)N3CCCC3C2=O)CC1.Cl` (stereo not drawn), the inhibition constant (Ki) in assay [3] came to 27 nM; in assay [1], 23 nM.

One may read the Ki as a dissociation constant, usually derived from enzyme kinetics or from competition with a known ligand. Lower therefore signals a stronger hold on the target.
